IC50 and Activity data for 17 compounds are collected here from ChEMBL document CHEMBL1144522, “Novel C2-C3' N-peptide linked macrocyclic taxoids. Part 2: synthesis and biological activities of docetaxel analogues with a peptide side chain at C2 and their macrocyclic derivatives” (Bioorg Med Chem, 2007).

Activity calls are given as the source filed them. No cut-off for these calls is given here. *1 amine or outer side, *2 acyl side, *3 side chain or, on linkers, in order; H or OH if unused. Where a SMILES comes first, the peptide text is derived from it. Bridges are numbered along the chain shown (N, C = ends). [ ]: non-standard residue; d: D form. The star is where a group is joined. ξ: configuration not given here. X1 = CC(=O)O[C@@]12COC1C[C@H](O)[C@@]1(C)C(=O)[C@H](O)C3=C(C)[C@@H](OC(=O)[C@H](O)[C@@H](NC(=O)[*:1])c4ccccc4)C[C@@](O)([C@@H](O[*:2])C21)C3(C)C; ξD = NC(CC(=O)O)C(=O)O; OtBu = CC(C)(C)O*

The subject of data set [1] is KB. As to the kind of experiment: Cytotoxicity against human KB cells after 72 hrs. Format: cell-based. To be noted: for IC50: Homo sapiens, KB; for Activity: human, kb. The method in brief: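 Cell proliferation measured after 72 h incubation with compound. IC50 is the drug concentration that inhibits proliferation by 50%. Run by an established literature protocol.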

The target in data set [2] is Tubulin. As to the kind of experiment: (§1) Tubulin interaction assessed as inhibition of cold-induced microtubule disassembly. Format: protein-complex assay, Homo sapiens. The method in brief:
(§2)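 Microtubular protein was purified from mammalian brain. The assay followed the rate of microtubule disassembly. IC50 is the concentration that inhibits that rate by 50%. Run by an established literature protocol.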

For data set [3], the target named is Tubulin (Homo sapiens) (UniProt P68371+Q9H4B7+P0DPH7+P68366+Q13509+Q71U36+P04350+Q3ZCM7+P07437+P68363+Q9BQE3+Q6PEY2+Q13885+Q9BVA1+Q9BUF5). The description is as §1. Format: protein-complex assay. The method in brief:
as §2

Regarding `CC(=O)O[C@@]12COC1C[C@H](O)[C@@]1(C)C(=O)[C@H](O)C3=C(C)[C@@H](OC(=O)C(O)[C@@H](NC(=O)N[C@H](C(=O)N4CCC[C@H]4C(=O)NCC(=O)NCC(=O)OCc4ccccc4)C(C)C)c4ccccc4)C[C@@](O)([C@@H](OC(=O)c4cccc([N+](=O)[O-])c4)C21)C3(C)C` (some centres undefined), the results for the IC50 in data set [1] and in data set [2] were above 10000 nM and 500 nM, respectively.
Regarding `CC(=O)O[C@@]12COC1C[C@H](O)[C@@]1(C)C(=O)[C@H](O)C3=C(C)[C@@H](OC(=O)[C@H](O)[C@@H](NC(=O)OC(C)(C)C)c4ccccc4)C[C@@](O)([C@@H](OC(=O)[C@@H]4CCCN4C(=O)CNC(=O)CN)C21)C3(C)C` (some centres undefined), in data set [1], the Activity entry is on record as “Not Active”. Besides, the outcome in data set [3] was inactive.
Consider `CC(=O)O[C@@]12COC1C[C@H](O)[C@@]1(C)C(=O)[C@H](O)C3=C(C)[C@@H](OC(=O)[C@H](O)[C@@H](NC(=O)OC(C)(C)C)c4ccccc4)C[C@@](O)([C@@H](OC(=O)CN)C21)C3(C)C` (some centres undefined), for which the IC50 – broadly, the concentration that gives 50% inhibition – in data set [1] was above 10000 nM; in data set [2], 51000 nM.
Consider `CC(=O)O[C@@]12COC1C[C@H](O)[C@@]1(C)C(=O)[C@H](O)C3=C(C)[C@@H]4C[C@@](O)([C@@H](OC(=O)CNC(=O)C(CC(=O)OC(C)(C)C)NC(=O)CNC(=O)CNC(=O)[C@@H]5CCCN5C(=O)[C@H](C(C)C)NC(=O)N[C@@H](c5ccccc5)[C@@H](O)C(=O)O4)C21)C3(C)C` (some centres undefined) (VPGG[ξD](OtBu)G; linker N-C via X1), for which, in data set [1], the Activity result was “Non-toxic”.
In the case of `CC(=O)O[C@@]12CO[C@@H]1C[C@H](O)[C@@]1(C)C(=O)[C@H](O)C3=C(C)[C@@H](OC(=O)[C@H](O)[C@@H](NC(=O)OC(C)(C)C)c4ccccc4)C[C@@](O)([C@@H](OC(=O)c4ccccc4)[C@H]21)C3(C)C` [DOCETAXEL], the figures for the 50% inhibitory concentration (IC50) in data set [1] and in data set [2] were 0.1 nM and 500 nM, respectively.
For the compound `CC(=O)O[C@@]12COC1C[C@H](O)[C@@]1(C)C(=O)[C@H](O)C3=C(C)[C@@H]4C[C@@](O)([C@@H](OC(=O)c5cccc(c5)NC(=O)CNC(=O)CNC(=O)[C@@H]5CCCN5C(=O)[C@H](C(C)C)NC(=O)N[C@@H](c5ccccc5)[C@@H](O)C(=O)O4)C21)C3(C)C` (some centres undefined), the Activity entry in data set [1] is on record as “Non-toxic”.
On to `CC(=O)O[C@@]12COC1C[C@H](O)[C@@]1(C)C(=O)[C@H](O)C3=C(C)[C@@H](OC(=O)[C@H](O)[C@@H](NC(=O)OC(C)(C)C)c4ccccc4)C[C@@](O)([C@@H](OC(=O)[C@@H](NC(=O)[C@@H]4CCCN4C(=O)CNC(=O)CN)C(C)C)C21)C3(C)C` (some centres undefined), for which the Activity entry in data set [1] is “Not Active”. In data set [3], the result was inactive.
In the case of `CC(=O)O[C@@]12COC1C[C@H](O)[C@@]1(C)C(=O)[C@H](O)C3=C(C)[C@@H](OC(=O)[C@H](O)[C@@H](NC(=O)N[C@H](C(=O)OCc4ccccc4)C(C)C)c4ccccc4)C[C@@](O)([C@@H](OCc4ccccc4)C21)C3(C)C` (some centres undefined), the half-inhibitory concentration (IC50) in data set [1] was 4 nM; in data set [2], 800 nM.
Take `COC(=O)[C@@H](CCSC)NC(=O)[C@H](Cc1ccccc1)NC(=O)[C@@H](NC(=O)N[C@@H](c1ccccc1)[C@@H](O)C(=O)O[C@H]1C[C@@]2(O)[C@@H](OCc3ccccc3)C3[C@]4(OC(C)=O)COC4C[C@H](O)[C@@]3(C)C(=O)[C@H](O)C(=C1C)C2(C)C)C(C)C` (some centres undefined): the concentration for half-maximal inhibition (IC50) in data set [2] turned out to be 2600 nM.
Turning to `CC(=O)O[C@@]12COC1C[C@H](O)[C@@]1(C)C(=O)[C@H](O)C3=C(C)[C@@H](OC(=O)C(O)C(NC(=O)N[C@H](C(=O)N4CCC[C@H]4C(=O)NCC(=O)O)C(C)C)c4ccccc4)C[C@@](O)([C@@H](OCc4ccccc4)C21)C3(C)C` (some centres undefined), the figures for the concentration for half-maximal inhibition (IC50) in data set [1] and in data set [2] were above 10000 nM and 600 nM, respectively.
Turning to `CC(=O)O[C@@]12COC1C[C@H](O)[C@@]1(C)C(=O)[C@H](O)C3=C(C)[C@@H](OC(=O)[C@H](O)[C@@H](NC(=O)NCC(=O)N[C@@H](CO)C(=O)N[C@@H](Cc4ccc(O)cc4)C(=O)O)c4ccccc4)C[C@@](O)([C@@H](OCc4ccccc4)C21)C3(C)C` (some centres undefined), the IC50 in data set [1] stood at 1050 nM; in data set [2], 1000 nM.
As for `COC(=O)[C@H](CCSC)NC(=O)[C@H](Cc1ccccc1)NC(=O)[C@@H](NC(=O)N[C@@H](c1ccccc1)[C@@H](O)C(=O)O[C@H]1C[C@@]2(O)[C@@H](OCc3ccccc3)C3[C@]4(OC(C)=O)COC4C[C@H](O)[C@@]3(C)C(=O)[C@H](O)C(=C1C)C2(C)C)C(C)C` (some centres undefined), in data set [1], the IC50 was determined as 1100 nM.
In data set [1], `CC(=O)O[C@@]12COC1C[C@H](O)[C@@]1(C)C(=O)[C@H](O)C3=C(C)[C@@H](OC(=O)[C@H](O)[C@@H](NC(=O)OC(C)(C)C)c4ccccc4)C[C@@](O)([C@@H](OC(=O)CNC(=O)Oc4ccccc4)C21)C3(C)C` (some centres undefined) displayed an IC50 of 90 nM. In data set [3], the result was inactive.
`CC(=O)O[C@@]12COC1C[C@H](O)[C@@]1(C)C(=O)[C@H](O)C3=C(C)[C@@H](OC(=O)[C@H](O)[C@@H](NC(=O)NCC(=O)N[C@@H](COCc4ccccc4)C(=O)N[C@@H](Cc4ccc(OCc5ccccc5)cc4)C(=O)OCc4ccccc4)c4ccccc4)C[C@@](O)([C@@H](OCc4ccccc4)C21)C3(C)C` (some centres undefined) registered an IC50 in data set [1] of 90 nM. Moreover, the outcome in data set [3] was inactive.
For `CC(=O)O[C@@]12COC1C[C@H](O)[C@@]1(C)C(=O)[C@H](O)C3=C(C)[C@@H](OC(=O)C(O)[C@@H](NC(=O)N[C@H](C(=O)N4CCC[C@H]4C(=O)NCC(=O)NCC(=O)O)C(C)C)c4ccccc4)C[C@@](O)([C@@H](OC(=O)c4cccc(N)c4)C21)C3(C)C` (some centres undefined), the results for the half-inhibitory concentration (IC50) in data set [1] and in data set [2] were above 10000 nM and 1000 nM, respectively.
For the compound `CC(=O)O[C@@]12COC1C[C@H](O)[C@@]1(C)C(=O)[C@H](O)C3=C(C)[C@@H](OC(=O)[C@H](O)[C@@H](NC(=O)OC(C)(C)C)c4ccccc4)C[C@@](O)([C@@H](OC(=O)CNC(=O)CN)C21)C3(C)C` (some centres undefined), the Activity result in data set [1] is listed as “Not Active”. Moreover, in data set [3], the outcome was inactive.
With `CC(=O)O[C@@]12COC1C[C@H](O)[C@@]1(C)C(=O)[C@H](O)C3=C(C)[C@@H]4C[C@@](O)([C@@H](OC(=O)CNC(=O)CNC(=O)[C@@H]5CCCN5C(=O)[C@H](C(C)C)NC(=O)N[C@@H](c5ccccc5)[C@@H](O)C(=O)O4)C21)C3(C)C` (some centres undefined), the Activity entry in data set [1] was “Non-toxic”.
